Converted amounts (≈) assume the structure as drawn.

Test [1] relates to Staphylococcus aureus. In words: Antibacterial activity against methicillin resistant Staphylococcus aureus clinical isolate 7 incubated […] by microdilution resazurin assay. The test is classed as functional. Conditions: Staphylococcus aureus, isolate 7; read-out: MIC.
The subject of test [2] is Staphylococcus aureus. The test is described as follows: Antibacterial activity against methicillin resistant Staphylococcus aureus clinical isolate 3 incubated for 7 to 14 days by microdilution resazurin assay. (In broth dilution the organism is exposed to a series of concentrations in liquid medium.)
The test system of test [3] is Staphylococcus aureus. In words: Antibacterial activity against methicillin resistant Staphylococcus aureus clinical isolate 2 incubated […] by microdilution resazurin assay. As to conditions: Staphylococcus aureus, isolate 2; read-out: MIC. The test is classed as functional.
The test system of test [4] is Staphylococcus aureus. The test is described as follows: Antibacterial activity against methicillin resistant Staphylococcus aureus clinical isolate 1 incubated […] by microdilution resazurin assay. The test is classed as functional. Conditions: Staphylococcus aureus, isolate 1; read-out: MIC.
Test [5] relates to Staphylococcus aureus. The test is described as follows: Antibacterial activity against methicillin resistant Staphylococcus aureus clinical isolate 9 incubated […] by microdilution resazurin assay. The test is classed as functional. Conditions: Staphylococcus aureus, isolate 9; read-out: MIC.
A short description of test [6]: Cytotoxicity against human WS1 cells by resazurin reduction assay. The test is classed as cell-based. Conditions: Homo sapiens, WS1. Put shortly: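 WS1 human fibroblast line; resazurin reduction test, slightly modified from an earlier method. Etoposide served as positive control.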
For orientation: The colour change of resazurin is a common sign of viable cells or microbes.

The test system of test [7] is Staphylococcus aureus. In words: Antibacterial activity against methicillin resistant Staphylococcus aureus clinical isolate 6 incubated […] by microdilution resazurin assay. The test is classed as functional. Conditions: Staphylococcus aureus, isolate 6; read-out: MIC.
The subject of test [8] is Staphylococcus aureus. The test is described as follows: Antibacterial activity against methicillin resistant Staphylococcus aureus clinical isolate 8 incubated […] by microdilution resazurin assay. The test is classed as functional. Conditions: Staphylococcus aureus, isolate 8; read-out: MIC.
The test system of test [9] is Staphylococcus aureus. The test is described as follows: Antibacterial activity against Staphylococcus aureus ATCC 25923 incubated […] by microdilution resazurin assay. The test is classed as functional.
For test [10], the system named is Staphylococcus aureus. The test is described as follows: Antibacterial activity against methicillin resistant Staphylococcus aureus clinical isolate 5 incubated […] by microdilution resazurin assay. The test is classed as functional. Conditions: Staphylococcus aureus, isolate 5; read-out: MIC.
The subject of test [11] is Staphylococcus aureus. The test is described as follows: Antibacterial activity against methicillin resistant Staphylococcus aureus clinical isolate 10 incubated […] by microdilution resazurin assay. The test is classed as functional. Conditions: Staphylococcus aureus, isolate 10; read-out: MIC.
The subject of test [12] is Staphylococcus aureus. The test is described as follows: Antibacterial activity against methicillin resistant Staphylococcus aureus clinical isolate 4 incubated for 7 to 14 days by microdilution resazurin assay.
Setting [13] is: Staphylococcus aureus, ATCC 25923, read-out: MIC.

For orientation: MIC means the lowest concentration found to suppress growth. A word on the IC50: it is the concentration at which inhibition is half-maximal. High values mean a need for much substance, low ones inhibition by little substance. Regarding `O=C(CCc1ccccc1)c1c(O)cc2c(c1O)C[C@@H](C/C=C/c1ccc(O)cc1)[C@H](c1ccc(O)cc1)O2` (racemic), the minimum inhibitory concentration (MIC) in test [1], in [2], in test [3], in test [4], in [5] and in test [7] was more than 50 µM each time. Besides, the minimum inhibitory concentration (MIC) in [8], in test [9] (setting [13]), in [10], in test [11] and in test [12] was more than 50 µM throughout. Besides, the IC50 in test [6] is more than 10 µM.
With `COc1ccc(CCC(=O)c2c(O)cc(O)c(C(c3ccc(O)cc3)C(C/C=C/c3ccc(O)cc3)COC(=O)/C=C/c3ccccc3)c2O)cc1` (racemic), the MIC in test [1], in test [2], in test [3], in test [4], in test [5] and in test [7] was more than 50 µM throughout. Moreover, the MIC in [8] was more than 50 µM; in test [9] (setting [13]), 25 µM (≈ 17.5 µg/mL); in test [10] it was more than 50 µM; in test [11], more than 50 µM; in test [12], more than 50 µM. The compound also displayed a 50% inhibitory concentration (IC50) in test [6] of more than 10 µM.
Take `COc1ccc(CCC(=O)c2c(O)c3c(c4c2O[C@@H](c2ccc(O)cc2)[C@H](C/C=C/c2ccc(O)cc2)C4)O[C@@H](c2ccc(O)cc2)[C@H](O)C3)cc1` (racemic): the minimum inhibitory concentration (MIC) in [1] was found to be 25 µM (≈ 17.5 µg/mL); in [2], 25 µM (≈ 17.5 µg/mL); in [3], 25 µM (≈ 17.5 µg/mL); in test [4] it was 25 µM (≈ 17.5 µg/mL); in [5], 25 µM (≈ 17.5 µg/mL); in [7], 50 µM (≈ 35 µg/mL). The MIC in test [8] was 25 µM (≈ 17.5 µg/mL); in [9] (setting [13]), 50 µM (≈ 35 µg/mL); in [10] it was 13 µM (≈ 9.11 µg/mL); in test [11], 25 µM (≈ 17.5 µg/mL); in test [12], 50 µM (≈ 35 µg/mL). In test [6], this compound returned a 50% inhibitory concentration (IC50) of more than 10 µM.
For the compound `COc1ccc(CCC(=O)c2c(O)c(C/C=C/c3ccc(O)cc3)c(O)c3c2O[C@@H](c2ccc(O)cc2)[C@H](C/C=C/c2ccc(O)cc2)C3)cc1` (racemic), the minimal inhibitory concentration (MIC) in [1] is 6 µM (≈ 4.11 µg/mL); in [2] it was 3 µM (≈ 2.05 µg/mL); in test [3] it was 6 µM (≈ 4.11 µg/mL); in test [4], 6 µM (≈ 4.11 µg/mL); in [5] it was 13 µM (≈ 8.9 µg/mL); in test [7] it was 6 µM (≈ 4.11 µg/mL). The MIC in test [8], in test [9] (setting [13]), in test [10], in [11] and in test [12] was 13 µM (≈ 8.9 µg/mL) each time. The compound further displayed an IC50 in [6] of more than 10 µM.
On to `O=C(CCc1ccccc1)c1c(O)c2c(c3c1O[C@@H](c1ccc(O)cc1)[C@H](C/C=C/c1ccc(O)cc1)C3)O[C@@H](c1ccc(O)cc1)[C@H](O)C2` (racemic), for which the minimum inhibitory concentration (MIC) in test [1], in test [2], in test [3], in test [4], in [5] and in [7] was 6 µM (≈ 4.02 µg/mL) each time. The MIC in test [8], in test [9] (setting [13]), in test [10], in test [11] and in [12] was 6 µM (≈ 4.02 µg/mL) each time. The compound further returned a 50% inhibitory concentration (IC50) in test [6] of more than 10 µM.
Regarding `O=C(/C=C/c1ccccc1)OCC(C/C=C/c1ccc(O)cc1)C(c1ccc(O)cc1)c1c(O)cc(O)c(C(=O)CCc2ccccc2)c1O` (racemic), the minimal inhibitory concentration (MIC) was determined as 25 µM (≈ 16.8 µg/mL) in test [1]; 13 µM (≈ 8.72 µg/mL) in [2]; 25 µM (≈ 16.8 µg/mL) in test [3]; 25 µM (≈ 16.8 µg/mL) in [4]; 25 µM (≈ 16.8 µg/mL) in [5]; 25 µM (≈ 16.8 µg/mL) in [7]. In addition, the minimum inhibitory concentration (MIC) in test [8] worked out at 25 µM (≈ 16.8 µg/mL); in [9] (setting [13]), 50 µM (≈ 33.5 µg/mL); in test [10], 3 µM (≈ 2.01 µg/mL); in test [11], 25 µM (≈ 16.8 µg/mL); in [12], 25 µM (≈ 16.8 µg/mL). In addition, in [6], the 50% inhibitory concentration (IC50) was more than 10 µM.
Turning to `O=C(CCc1ccccc1)c1c(O)cc2c(c1O)CC(O)C(c1ccc(O)cc1)O2` (stereo in doubt; (-)-17), the minimum inhibitory concentration (MIC) in [1] was 25 µM (≈ 10.2 µg/mL); in [2], 50 µM (≈ 20.3 µg/mL); in test [3], 50 µM (≈ 20.3 µg/mL); in test [4] it was 50 µM (≈ 20.3 µg/mL); in [5], more than 50 µM; in test [7], 50 µM (≈ 20.3 µg/mL). In addition, the MIC in test [8] was more than 50 µM; in test [9], 25 µM (≈ 10.2 µg/mL); in test [10], 50 µM (≈ 20.3 µg/mL); in [11], 50 µM (≈ 20.3 µg/mL); in [12], 50 µM (≈ 20.3 µg/mL). Moreover, the IC50 in test [6] is more than 10 µM.

Values taken from ChEMBL document CHEMBL4425163, “Structure elucidation of anti-methicillin resistant Staphylococcus aureus (MRSA) flavonoids from balsam poplar buds” (Bioorg Med Chem, 2016).
